Data on 18 compounds can be found in ChEMBL document CHEMBL2029273, “Structure-based design of potent and ligand-efficient inhibitors of CTX-M class A β-lactamase” (J Med Chem, 2012).

The nature of assay [1]: Inhibition of beta-lactamase CTX-M using nitrocefin as substrate. To be noted: for pKi: read-out: Ki.
Assay [2] deals with Escherichia coli. As to the kind of experiment: Antibacterial activity against Escherichia coli expressing CTX-M-14 beta-lactamase. The class given is functional. The method, boiled down: (§1)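 MIC per CLSI broth dilution in Mueller-Hinton medium. Compound dissolved in DMSO and diluted in medium, DMSO kept below 10%. Tested alone against clinical E. coli isolates carrying the named CTX-M enzyme. Values are the average of three independent experiments.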

Assay [3] deals with Escherichia coli. The experiment in a line: Antibacterial activity against Escherichia coli expressing CTX-M-9 beta-lactamase. The assay is classed as functional. In a few lines:
as §1

The subject of assay [4] is Escherichia coli. The experiment in a line: Antibacterial activity against Escherichia coli expressing CTX-M-9 beta-lactamase assessed as inhibition zone at 15 to 30 ug by disk diffusion assay. The assay is classed as functional, organism-based. In a few lines:
(§2)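 Disk diffusion: bacteria suspended in sterile water to 0.5 McFarland, diluted a further 10-fold and spread on Mueller-Hinton agar. Plates dried 10 min before disks were applied: cefotaxime 30 μg, inhibitor 30 μg, cefotaxime:inhibitor 30:15 or 30:30 μg, or solvent.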
Background: A growth-free zone around the sample is the usual read-out of agar diffusion tests.

For assay [5], the system named is Escherichia coli. As to the kind of experiment: Antibacterial activity against Escherichia coli expressing CTX-M-9 beta-lactamase assessed as increase of cefotaxime inhibition zone at 15 to 30 ug by disk diffusion assay. The class given is functional, organism-based. The method, boiled down:
as §2

Assay [6] relates to Escherichia coli. As to the kind of experiment: Antibacterial activity against Escherichia coli expressing CTX-M-14 beta-lactamase assessed as potentiation of cefotaxime MIC. The assay is classed as functional. In a few lines: (§3)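 Combination MIC per CLSI in Mueller-Hinton medium against clinical E. coli isolates carrying the named CTX-M enzyme. Inhibitor in DMSO (below 10%) was paired with cefotaxime at a 1:1 β-lactam:inhibitor ratio. Values are the average of three independent experiments.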

The test system of assay [7] is Escherichia coli. As to the kind of experiment: Antibacterial activity against Escherichia coli expressing CTX-M-9 beta-lactamase assessed as potentiation of cefotaxime MIC. The class given is functional. The method, boiled down:
as §3

The structures appear in SMILES notation. pKi: −log10 of the molar value. ≈ marks a conversion by molar mass, not a printed value. Calls of active or inactive are those of the source.

As usually defined, the pKi is the negative decadic logarithm of the Ki, by convention in mol/L. Consider `O=C(Nc1cccc(-c2nnn[nH]2)c1)c1cccc2[nH]ccc12`, for which, in assay [1], the pKi is 5.18.
The same measure, in the same setting: then `N#Cc1cc(Br)cc(C(=O)Nc2cccc(-c3nnn[nH]3)c2)c1`, with 4.47.
A word on the MIC: it is the smallest concentration in the dilution series that meets the test's criterion for growth inhibition. Read a low MIC as inhibition by little substance. As to `CO/N=C(\C(=O)N[C@@H]1C(=O)N2C(C(=O)O)=C(COC(C)=O)CS[C@H]12)c1csc(N)n1` [CEFOTAXIME], the values for the MIC against Escherichia coli [2] and in the assay with Escherichia coli [3] were 32 µg/mL (≈ 70.3 µM) and 64 µg/mL (≈ 141 µM), respectively.
Take `O=C(Nc1cccc(-c2nnn[nH]2)c1)c1cccc(C2CC2)c1`: the pKi in assay [1] was 5.51.
With `N#Cc1ccc(C(=O)Nc2cccc(-c3nn[nH]n3)c2)cc1`, the Ki result in assay [1] was “Not Active”.
In the case of `N#Cc1cccc(C(=O)Nc2cccc(-c3nnn[nH]3)c2)c1`, the pKi in assay [1] is 5.14.
On the same count and under the same terms, the figure for `COC(=O)c1cccc(C(=O)Nc2cccc(-c3nnn[nH]3)c2)c1` is 5.16.
On the same count and under the same terms, then `Nc1cc(C(=O)Nc2cccc(-c3nnn[nH]3)c2)cc(C(F)(F)F)c1`, with 6.00.
As to `COc1cccc(C(=O)Nc2cccc(-c3nnn[nH]3)c2)c1`, in assay [1], the pKi was 4.77.
Same read-out and setting: the figure for `CC(=O)c1cccc(C(=O)Nc2cccc(-c3nnn[nH]3)c2)c1` is 4.99; for `O=C(Nc1cccc(-c2nnn[nH]2)c1)c1cc(F)cc2[nH]cnc12` it is 5.57.
For `O=C(Nc1cccc(-c2nnn[nH]2)c1)c1cc(O)cc(C(F)(F)F)c1`, in assay [1], the pKi is 6.20.
On the same count and under the same terms, the figure for `Cc1cccc(C(=O)Nc2cccc(-c3nnn[nH]3)c2)c1` is 5.35.
With `O=C(Nc1cccc(-c2nnn[nH]2)c1)c1cc(C(F)(F)F)cc2[nH]cnc12`, the pKi in assay [1] was 7.05. In addition, in the assay on Escherichia coli [4], the “inhibition zone (IZ)” value was “inactive”. Also, the “inhibition zone (IZ)” value in the assay on Escherichia coli [5] is “Dose-dependent effect”. Further, the MIC with Escherichia coli [2] and against Escherichia coli [3] was at least 64 µg/mL in each case. The “fold change (FC)” value with Escherichia coli [6] and with Escherichia coli [7] was 64 throughout.
Take `O=C(Nc1cccc(-c2nnn[nH]2)c1)c1cccc([N+](=O)[O-])c1`: in assay [1], the pKi was 5.42.
For the compound `O=C(Nc1cccc(-c2nnn[nH]2)c1)c1cc(O)cc(Br)c1`, the pKi in assay [1] was 6.24.
On the same count and under the same terms, then `O=C(Nc1cccc(-c2nnn[nH]2)c1)c1cccc(Cl)c1`, with 5.21; and `O=C(Nc1cccc(-c2nnn[nH]2)c1)c1ccc2[nH]ccc2c1`, with 5.72.
